Values after ≈ are worked out from the molar mass of the structure shown.
System: KB
Assay: Evaluated for cytotoxicity in the KB cell culture assay
Format: functional
Settings: Homo sapiens, read-out: ED50 (the source's name)
Procedure, shortened: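 Cytotoxicity screen per NIH protocol. 10^4 tumor cells grown in MEM with 10% fetal calf serum; penicillin and streptomycin given on day 3. Drug tested at 0.1 to 20 µg/mL (N = 4). Viable cells counted by trypan blue exclusion and expressed as % of the 0.05% Tween 80-water control. ED50 estimated from a semi-log plot of concentration vs % viable cells.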

Row | SMILES | EC50 [µg/mL]
1 | CC(=O)OC1CCC2=C(O1)C(=O)c1ccccc1C2=O (stereo not drawn) | 10 (≈ 36.7 µM)
2 | CC(O)c1cc2c(o1)C(=O)c1ccccc1C2=O (stereo not drawn) | 2 (≈ 8.26 µM)
3 | C/C=C/C1=C(OC(=O)c2ccccc2)C(=O)c2ccccc2C1=O | 5.1 (≈ 16 µM)
4 | C/C=C/C1=C(OC(C)=O)C(=O)c2ccccc2C1=O | 5.1 (≈ 19.9 µM)
5 | CC(=O)c1cc2c(o1)C(=O)c1ccccc1C2=O [NAPABUCASIN] | 1 (≈ 4.16 µM)
6 | O=C1C2=C(CC(O)OC2)C(=O)c2ccccc21 (stereo not drawn) | 3 (≈ 13 µM)
7 | COC1CCC2=C(O1)C(=O)c1ccccc1C2=O (stereo not drawn) | 11 (≈ 45 µM)
8 | C/C=C/C1=C(OC(=O)CC)C(=O)c2ccccc2C1=O | 6.5 (≈ 24 µM)
9 | CC(=O)OC1CC2=C(CO1)C(=O)c1ccccc1C2=O (stereo not drawn) | 5 (≈ 18.4 µM)
10 | O=C1C2=C(OCC=C2)C(=O)c2ccccc21 | 0.4 (≈ 1.88 µM)
11 | O=C1C2=C(OC(O)CC2)C(=O)c2ccccc21 (stereo not drawn) | 20 (≈ 86.9 µM)
12 | O=C1C2=C(OCCC2)C(=O)c2ccccc21 | 8 (≈ 37.3 µM)
13 | Cc1cc2c(o1)-c1ccccc1C(=O)C2=O | 0.6 (≈ 2.83 µM)
14 | O=C1C2=C(OC(Cl)CC2)C(=O)c2ccccc21 (stereo not drawn) | 9.3 (≈ 37.4 µM)
15 | CC(C)=CCC1=C(O)C(=O)c2ccccc2C1=O [LAPACHOL] | 4.4 (≈ 18.2 µM)
16 | Cc1cc2c(o1)C(=O)c1ccccc1C2=O | 0.3 (≈ 1.41 µM)
17 | C=C/C=C1/C(=O)C(=O)c2ccccc2C1=O | 0.4 (≈ 1.88 µM)
18 | C/C=C/C1=C(O)C(=O)c2ccccc2C1=O | 14 (≈ 65.4 µM)

From ChEMBL document CHEMBL1123861, “Antitumor agents. 89. Psychorubrin, a new cytotoxic naphthoquinone from Psychotria rubra and its structure-activity relationships” (1987)
